Data published in article PMC10108379 (RSC Advances, 2023).

Legend:
[1] = Pharmacokinetics in rat plasma after oral administration of AR and SAR extracts; type: in vivo, Sprague-Dawley (SD) rats
[2] = Stability of the three components in rat plasma; type: in vitro ADME; conditions: for Stability, RE: n = 6
Method in brief: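 Blank rat plasma spiked with each analyte at low, medium and high QC levels, then subjected to repeated freeze–thaw cycles. Samples were thawed to room temperature and precipitated with cold methanol containing puerarin as internal standard, then vortexed 3 min and centrifuged at 12 000 rpm for 15 min. Analysis was by UPLC-MS/MS on an HSS T3 column at 30 °C (0.1% formic acid water/acetonitrile gradient). Acceptance limit: within 15%.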

HepG-2 cells = conditions: previous PD experiments of the group; cited from earlier work
[3] = rat plasma, oral AR extract 5 mL kg^−1, n = 6
[4] = freeze–thaw cycles, high QC (200 / 300 / 250 μg mL^−1)
[5] = −20 °C for 30 days, high QC (200 / 300 / 250 μg mL^−1)

Compound: O=c1c2cc(O)c(O)cc2oc2cc(O)c([C@@H]3O[C@H](CO)[C@@H](O)[C@H](O)[C@H]3O)c(O)c12 [Mangiferin, mangiferin]
- increase of AUC after administration of the SAR extract ([1]; SAR group compared to AR group, rats, oral): 22.3%
- T max [1, 3]: 5.76 ± 0.52 h
- t 1/2 [1, 3]: 3.01 ± 0.36 h
- Stability, RE [2, 4]: 10.2%
- Stability, RE [2, 5]: 2.3%
- glucose consumption of HepG-2 cells (HepG-2 cells): improved the glucose consumption

Compound: C[C@H]1CC[C@@]2(OC1)O[C@H]1C[C@H]3[C@@H]4CC[C@@H]5C[C@@H](O[C@@H]6O[C@H](CO)[C@H](O)[C@H](O)[C@H]6O[C@@H]6O[C@H](CO)[C@@H](O)[C@H](O)[C@H]6O)CC[C@]5(C)[C@H]4CC[C@]3(C)[C@H]1[C@@H]2C [Timosaponin AIII, timosaponin AIII]
- C max [1, 3]: 3.67 ± 0.51 ng/mL
- relative error (RE) after each stability experiment ([2]; 4 °C 24 h, −20 °C 30 days, freeze–thaw cycles, all QC levels): ≤ 10.6%
- Stability, RE ([2]; autosampler at 4 °C for 24 h, low QC (2.0 / 3.0 / 2.5 μg mL^−1)): 1.3%
- Stability, RE [2, 4]: 3.8%
- Stability, RE ([2]; freeze–thaw cycles, low QC (2.0 / 3.0 / 2.5 μg mL^−1)): −0.1%
- Stability, RE ([2]; freeze–thaw cycles, medium QC (20.0 / 30.0 / 25.0 μg mL^−1)): 6.8%
- Stability, RE [2, 5]: 10.6%
- Stability, RE ([2]; −20 °C for 30 days, low QC (2.0 / 3.0 / 2.5 μg mL^−1)): 2.2%
- Stability, RE ([2]; −20 °C for 30 days, medium QC (20.0 / 30.0 / 25.0 μg mL^−1)): 6.3%
- glucose consumption of HepG-2 cells (HepG-2 cells): improved the glucose consumption
